Measured values of several laboratories.
Each line is one published result; the experiments were not run side by side.
Target: RAC-beta serine/threonine-protein kinase (AKT2, Homo sapiens, UniProt P31751)

read-out | method | concentration | remaining binding | Structure (SMILES)
binding | competition with immobilised ligand | 1 µM | 100% | CNC(=O)[C@@H]1CC[C@@H](n2c(-c3ccc4cnccc4c3)nc3ccc(C(=O)NCc4cccc(C(N)=O)c4)cc32)C1
binding | – | 1 µM | 100% | CN(C)c1nccc(-c2cnn3ncccc23)n1
cell-free assay | competition with immobilised ligand | 1 µM | 100% | O=C(O)[C@@H]1[C@@H](Cn2nnc3ccccc3c2=O)CC[C@H]1C(=O)c1ccc(OCCC2CCOCC2)cc1
binding | competition with immobilised ligand | 50 nM | 100% | C[C@@H]1CN(c2ccc3ncc(-c4ccc5[nH]nc(C6CC6)c5c4)n3n2)C[C@H](C)O1
binding | – | 1 µM | 100% | C[C@H]1CCN(c2nccc(-c3cnn4ncccc34)n2)C1
cell-free assay | competition with immobilised ligand | 0.1 µM | 100% | CC(C)CC(=O)N1CCc2nc(-c3ccc(Br)cc3)nc(N(C)Cc3ccccc3)c2C1
binding | – | 1 µM | 100% | CN(C)c1ncc(F)c(-c2cnn3ncccc23)n1
binding | competition with immobilised ligand | 1 µM | 100% | O=C(c1ccc(Nc2nccc(-c3cc4ccccc4s3)n2)cc1)N1CCC(N2CCCC2)CC1
binding | competition with immobilised ligand | 1 µM | 100% | C=CC(=O)N1CCC(C(=O)NCC(=O)N2CCN(c3nc(-c4cnc(N)nc4C(F)F)nc(N4CCOCC4)n3)CC2)CC1
binding | – | 1 µM | 100% | CC1CCCN1c1nccc(-c2cnn3ncccc23)n1 (stereo not drawn)
cell-free assay | competition with immobilised ligand | 1 µM | 84% | N#CC1(c2ccccn2)CCN(Cc2cc(C(=O)N3CCCC3)c(=O)n3ccccc23)CC1
binding | competition with immobilised ligand | 1 µM | 88% | O=C(c1ccc(Nc2ncc(Cl)c(-c3cc4ccccc4s3)n2)cc1)N1CCC(N2CCCC2)CC1
binding | – | 1 µM | 100% | N[C@H]1CCN(c2nccc(-c3cnn4ncccc34)n2)C1
cell-free assay | competition with immobilised ligand | 1 µM | 98% | Cc1c(NC(=O)c2cc(C(N)=O)nc3cc(F)ccc23)c(C(F)(F)F)nn1Cc1ccc(C#N)cc1
binding | competition with immobilised ligand | 0.1 µM | 99% | C[C@@H](c1ccc(-n2cnc3c(N)ncnc32)cc1)N1CCc2nn(C)c(Cc3ccccc3)c2C1=O
binding | competition with immobilised ligand | 1 µM | 100% | CCN1CCN(Cc2ccc(C(=O)Nc3ccc(C)c(Oc4ccc5c(c4)CC(=O)N5)c3)cc2C(F)(F)F)CC1
binding | competition with immobilised ligand | 1 µM | 94% | COc1cnc(Nc2cccc(S(N)(=O)=O)c2)nc1N1CCN(c2ccccc2)CC1
binding | competition with immobilised ligand | 1 µM | 87% | O=C(NCCCN1CCOCC1)c1ccc(Nc2nccc(-c3cc4ccccc4s3)n2)cc1
cell-free assay | competition with immobilised ligand | 1 µM | 89% | COc1ccc2c(O[C@@H]3C[C@H]4C(=O)N[C@]5(C(=O)O)CC5/C=C\CCCCC[C@H](NC(=O)OC5CCCC5)C(=O)N4C3)cc(-c3csc(NC(=O)C(C)C)n3)nc2c1C (stereo partly drawn)
binding | competition with immobilised ligand | 10 µM | 93% | N#Cc1ccccc1CSc1nnc2c(n1)[nH]c1ccccc12
cell-free assay | competition with immobilised ligand | 1 µM | 93% | CCS(=O)(=O)c1cc2cc(C[C@@](O)(CC(C)(C)c3ccc(F)cc3C(N)=O)C(F)(F)F)[nH]c2cn1
binding | – | 1 µM | 75% | CN(CCCC(F)(F)F)c1nccc(-c2cnn3ncccc23)n1
binding | competition with immobilised ligand | 1 µM | 87% | O=C(Nc1c[nH]nc1C(=O)NC1CCNCC1)c1cc(F)cc(F)c1
cell-free assay | competition with immobilised ligand | 1 µM | 72% | CCC(=O)N[C@@H]1CC[C@H](C(=O)N(C)c2ccc(-c3nc4ccccc4o3)cc2)C1
